From ChEMBL document CHEMBL1275586, “Phenotypic susceptibility to bevirimat in isolates from HIV-1-infected patients without prior exposure to bevirimat” (Antimicrob Agents Chemother, 2010)

What was measured:
[1] = system: Human immunodeficiency virus 1; test: Antiviral activity against Human immunodeficiency virus 1 isolate 39 harboring Gag-capsid G357S and V362I mutant gene and Gag-SP-1 T375A mutant gene infected in human MT-2 cells by XTT assay relative to wild-type; assay type: functional, MT2
How it was run: (§1)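 Patient Gag-protease (SfoI-XmaI) fragments were ligated into the pXXLAI backbone, with colonies pooled to keep quasispecies. Virus came from 293T transfection, harvested at 2 days. MT-2 infection at 37°C used an input giving XTT signal-to-noise of 2.5–4.0 (≈MOI 0.001). Cells at ≈17,000/well with drug dilutions, 5 days, 37°C; XTT 1 h, A450–650. EC50 from % cell death; fold change vs wild-type LAI.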

[2] = system: Human immunodeficiency virus 1; test: Antiviral activity against Human immunodeficiency virus 1 isolate 31 harboring Gag-SP1 V370A, T371S, N372A/T, A374N/T and I376V mutant gene infected in human MT-2 cells by XTT assay relative to wild-type; assay type: functional, MT2; how it was run: as §1
[3] = system: Human immunodeficiency virus 1; test: Antiviral activity against Human immunodeficiency virus 1 LAI infected in human MT-2 cells by XTT-assay; assay type: functional, organism-based; details: MT2
How it was run: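 Recombinant virus produced by transfecting 7 μg viral plasmid (pXXLAI backbone; patient-derived SfoI-XmaI fragment for isolates) into 293T cells. Supernatant harvested 2 days later. 2.4 million MT-2 cells infected at 37°C with virus giving XTT signal-to-noise 2.5–4.0, then plated ≈17,000 cells/well with drug dilutions. After 5 days at 37°C, 5% CO2, 1.67 mg/ml XTT added for 1 h. A450–A650 read; EC50 from cell-death curves.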

[4] = system: Human immunodeficiency virus 1; test: Antiviral activity against Human immunodeficiency virus 1 isolate 30 infected in human MT-2 cells by XTT assay relative to wild-type; assay type: functional, MT2
[5] = system: Human immunodeficiency virus 1; test: Antiviral activity against antiretroviral-pretreated PI-resistant Human immunodeficiency virus 1 isolate 24 harboring Gag-capsid V362I mutant gene, Gag-SP-1 V370A, N372T and T375A mutant gene and deletion at T371 in Gag-SP-1 infected in human MT-2 cells by XTT assay relative to wild-type; assay type: functional, MT2
How it was run: (§2)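 Patient-derived Gag fragments were pooled as bacterial colonies to keep quasispecies diversity and ligated into the pXXLAI (HIV-1 LAI) backbone. Virus was made by transfecting 293T cells and harvesting supernatant 2 days later. MT-2 cells were infected at 37°C with an inoculum titrated to give an XTT signal-to-noise of 2.5–4.0. Cells were plated into drug dilutions, incubated 5 days at 37°C, and read by XTT absorbance (450−650 nm). EC50 was taken from percent cell death and expressed as fold change versus wild-type LAI.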

[6] = system: Human immunodeficiency virus 1; test: Antiviral activity against Human immunodeficiency virus 1 isolate 37 harboring Gag-capsid G357S mutant gene and Gag-SP1 I376V mutant gene infected in human MT-2 cells by XTT assay relative to wild-type; assay type: functional, MT2; how it was run: as §1
[7] = system: Human immunodeficiency virus 1; test: Antiviral activity against antiretroviral-pretreated PI-resistant Human immunodeficiency virus 1 isolate 23 harboring Gag-capsid G357S and V362I mutant gene, Gag-SP-1 V370A and T375A mutant gene and deletion at T371 in Gag-SP-1 infected in human MT-2 cells by XTT assay relative to wild-type; assay type: functional, MT2; how it was run: as §2

**Q.** How did the “fold change (FC)” value [1] turn out when `C=C(C)[C@@H]1CC[C@]2(C(=O)O)CC[C@]3(C)[C@H](CC[C@@H]4[C@@]5(C)CC[C@H](OC(=O)CC(C)(C)C(=O)O)C(C)(C)[C@@H]5CC[C@]43C)[C@@H]12` [BEVIRIMAT] was run?
**A.** The value was over 100.

**Q.** What about the “fold change (FC)” value [2] of the same molecule?
**A.** Its value is over 100.

**Q.** What about the EC50 [3] of the same molecule?
**A.** The EC50 was 34 nM.

**Q.** What about the “fold change (FC)” value [4] of the same molecule?
**A.** Its value is 5.2.

**Q.** What about the “fold change (FC)” value [5] of the same molecule?
**A.** Its value is over 100.

**Q.** What about the “fold change (FC)” value [6] of the same molecule?
**A.** Its value is 4.6.

**Q.** What about the “fold change (FC)” value [7] of the same molecule?
**A.** Its value is over 100.
